According to ChEMBL document CHEMBL5108039, “Piperazine tethered bergenin heterocyclic hybrids: design, synthesis, anticancer activity, and molecular docking studies” (RSC Med Chem, 2022):

Legend:
SCC-9 [1] = assay: Cell cycle arrest in human SCC-9 cells assessed as accumulation at G0/G1 phase at 46 uM incubated for 24 hrs by flow cytometry (reference value: 70.8 %); format: functional
SCC-9 [2] = assay: Cell cycle arrest in human SCC-9 cells assessed as accumulation at G2/M phase at 46 uM incubated for 24 hrs by flow cytometry (reference value: 14.2 %); format: functional
A549 = assay: Cytotoxicity against human A549 cells assessed as cell growth inhibition; format: functional, cell-based
How it was run: (§1)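 Compounds were dissolved in sterile DMSO as 10 mg ml−1 stocks and tested in vitro for cytotoxicity in a cell-line panel, with DMSO (0.01%) as vehicle control and doxorubicin as standard. Mean IC50 values were reported, and the normal lung epithelial cells were tested up to 100 μM.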

SCC-9 [3] = assay: Induction of apoptosis in human SCC-9 cells assessed as necrotic cells at 46 uM incubated for 24 hrs by Annexin V-FITC/PI staining based flow cytometric analysis (reference value: 0.1 %); format: functional
CAL-27 [4] = assay: Induction of apoptosis in human CAL-27 cells assessed as early apoptotic cells at 63 uM incubated for 24 hrs by Annexin V-FITC/PI staining based flow cytometric analysis (reference value: 0.1 %); format: functional
How it was run: (§2)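 CAL27 cells were treated with vehicle, doxorubicin or test compounds at 10–63 μM, and apoptosis was assessed by annexin V–FITC/PI staining with flow cytometry. Cells were scored as live, early apoptotic, late apoptotic or necrotic. The vehicle was DMSO (0.01%).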

HCT-15 = assay: Cytotoxicity against human HCT-15 cells assessed as cell growth inhibition; format: functional, cell-based
How it was run: (§3)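 Compounds were dissolved in sterile DMSO as 10 mg ml−1 stocks and tested for in vitro growth inhibition of human cancer cell lines. Doxorubicin was the standard drug and DMSO (0.01%) the vehicle control. IC50 values are reported as means.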

SCC-9 [5] = assay: Cell cycle arrest in human SCC-9 cells assessed as accumulation at S phase at 92 uM incubated for 24 hrs by flow cytometry (reference value: 14.4 %); format: functional
CAL-27 [6] = assay: Cell cycle arrest in human CAL-27 cells assessed as accumulation at G0/G1 phase at 31.5 uM incubated for 24 hrs by flow cytometry (reference value: 77.6 %); format: functional
CAL-27 [7] = assay: Induction of apoptosis in human CAL-27 cells assessed as necrotic cells at 31.5 uM incubated for 24 hrs by Annexin V-FITC/PI staining based flow cytometric analysis (reference value: 0.0 %); format: functional
SCC-9 [8] = assay: Cell cycle arrest in human SCC-9 cells assessed as accumulation at S phase at 46 uM incubated for 24 hrs by flow cytometry (reference value: 14.4 %); format: functional
SCC-9 [9] = assay: Cell cycle arrest in human SCC-9 cells assessed as accumulation at G2/M phase at 92 uM incubated for 24 hrs by flow cytometry (reference value: 14.2 %); format: functional
CAL-27 [10] = assay: Cell cycle arrest in human CAL-27 cells assessed as accumulation at G2/M phase at 63 uM incubated for 24 hrs by flow cytometry (reference value: 11.9 %); format: functional
SCC-9 [11] = assay: Induction of apoptosis in human SCC-9 cells assessed as live cells at 46 uM incubated for 24 hrs by Annexin V-FITC/PI staining based flow cytometric analysis (reference value: 95.7 %); format: functional
SCC-9 [12] = assay: Cell cycle arrest in human SCC-9 cells assessed as accumulation at G0/G1 phase at 92 uM incubated for 24 hrs by flow cytometry (reference value: 70.8 %); format: functional
CAL-27 [13] = assay: Induction of apoptosis in human CAL-27 cells assessed as late apoptotic cells at 31.5 uM incubated for 24 hrs by Annexin V-FITC/PI staining based flow cytometric analysis (reference value: 0.1 %); format: functional; how it was run: as §2
CAL-27 [14] = assay: Induction of apoptosis in human CAL-27 cells assessed as live cells at 31.5 uM incubated for 24 hrs by Annexin V-FITC/PI staining based flow cytometric analysis (reference value: 99.8 %); format: functional; how it was run: as §2
CAL-27 [15] = assay: Induction of apoptosis in human CAL-27 cells assessed as late apoptotic cells at 63 uM incubated for 24 hrs by Annexin V-FITC/PI staining based flow cytometric analysis (reference value: 0.1 %); format: functional; how it was run: as §2
CAL-27 [16] = assay: Cell cycle arrest in human CAL-27 cells assessed as accumulation at G2/M phase at 31.5 uM incubated for 24 hrs by flow cytometry (reference value: 11.9 %); format: functional
SCC-9 [17] = assay: Induction of apoptosis in human SCC-9 cells assessed as live cells at 92 uM incubated for 24 hrs by Annexin V-FITC/PI staining based flow cytometric analysis (reference value: 95.7 %); format: functional
CAL-27 [18] = assay: Induction of apoptosis in human CAL-27 cells assessed as early apoptotic cells at 31.5 uM incubated for 24 hrs by Annexin V-FITC/PI staining based flow cytometric analysis (reference value: 0.1 %); format: functional; how it was run: as §2
SCC-9 [19] = assay: Induction of apoptosis in human SCC-9 cells assessed as late apoptotic cells at 46 uM incubated for 24 hrs by Annexin V-FITC/PI staining based flow cytometric analysis (reference value: 1.4 %); format: functional
SCC-9 [20] = assay: Cytotoxicity against human SCC-9 cells assessed as cell growth inhibition; format: functional, cell-based; how it was run: as §3
CAL-27 [21] = assay: Induction of apoptosis in human CAL-27 cells assessed as necrotic cells at 63 uM incubated for 24 hrs by Annexin V-FITC/PI staining based flow cytometric analysis (reference value: 0.0 %); format: functional
CAL-27 [22] = assay: Cell cycle arrest in human CAL-27 cells assessed as accumulation at S phase at 31.5 uM incubated for 24 hrs by flow cytometry (reference value: 3.6 %); format: functional
SCC-9 [23] = assay: Induction of apoptosis in human SCC-9 cells assessed as early apoptotic cells at 46 uM incubated for 24 hrs by Annexin V-FITC/PI staining based flow cytometric analysis (reference value: 2.8 %); format: functional
CAL-27 [24] = assay: Cytotoxicity against human CAL-27 cells assessed as cell growth inhibition; format: functional, cell-based; how it was run: as §3
CAL-27 [25] = assay: Cell cycle arrest in human CAL-27 cells assessed as accumulation at G0/G1 phase at 63 uM incubated for 24 hrs by flow cytometry (reference value: 77.6 %); format: functional
SCC-9 [26] = assay: Induction of apoptosis in human SCC-9 cells assessed as early apoptotic cells at 92 uM incubated for 24 hrs by Annexin V-FITC/PI staining based flow cytometric analysis (reference value: 2.8 %); format: functional
MCF7 = assay: Cytotoxicity against human MCF7 cells assessed as cell growth inhibition; format: functional, cell-based; how it was run: as §3
SCC-9 [27] = assay: Induction of apoptosis in human SCC-9 cells assessed as necrotic cells at 92 uM incubated for 24 hrs by Annexin V-FITC/PI staining based flow cytometric analysis (reference value: 0.1 %); format: functional
[28] = Cytotoxicity against human BEAS-2B cells assessed as cell growth inhibition; format: toxicity, cell-based; how it was run: as §1
SCC-9 [29] = assay: Induction of apoptosis in human SCC-9 cells assessed as late apoptotic cells at 92 uM incubated for 24 hrs by Annexin V-FITC/PI staining based flow cytometric analysis (reference value: 1.4 %); format: functional
CAL-27 [30] = assay: Induction of apoptosis in human CAL-27 cells assessed as live cells at 63 uM incubated for 24 hrs by Annexin V-FITC/PI staining based flow cytometric analysis (reference value: 99.8 %); format: functional; how it was run: as §2
CAL-27 [31] = assay: Cell cycle arrest in human CAL-27 cells assessed as accumulation at S phase at 63 uM incubated for 24 hrs by flow cytometry (reference value: 3.6 %); format: functional

COc1c(O)c(CN2CCN(CC(=O)Nc3nc4ccc(C)cc4s3)CC2)c2c(c1O)C1O[C@H](CO)[C@@H](O)[C@H](O)C1OC2=O (some centres undefined)
Activity (SCC-9 [1]): 76.9% | Activity (SCC-9 [2]): 11.7% | IC50 (A549): 90.6 µM | Activity (SCC-9 [3]): 37.6% | Activity (CAL-27 [4]): 11.7% | IC50 (HCT-15): > 100 µM | Activity (SCC-9 [5]): 4.9% | Activity (CAL-27 [6]): 85.4% | Activity (CAL-27 [7]): 0.4% | Activity (SCC-9 [8]): 11.3% | Activity (SCC-9 [9]): 9.4% | Activity (CAL-27 [10]): 15.3% | Activity (SCC-9 [11]): 38.2% | Activity (SCC-9 [12]): 85.7% | Activity (CAL-27 [13]): 2.6% | Activity (CAL-27 [14]): 89% | Activity (CAL-27 [15]): 4.2% | Activity (CAL-27 [16]): 11.5% | Activity (SCC-9 [17]): 53.5% | Activity (CAL-27 [18]): 8.3% | Activity (SCC-9 [19]): 14.7% | IC50 (SCC-9 [20]): 91.9 µM | Activity (CAL-27 [21]): 3% | Activity (CAL-27 [22]): 3.7% | Activity (SCC-9 [23]): 9.4% | IC50 (CAL-27 [24]): 63.7 µM | Activity (CAL-27 [25]): 82.1% | Activity (SCC-9 [26]): 7.5% | IC50 (MCF7): 74.5 µM | Activity (SCC-9 [27]): 27% | IC50 [28]: > 100 µM | Activity (SCC-9 [29]): 12% | Activity (CAL-27 [30]): 81.1% | Activity (CAL-27 [31]): 3.2%
